Cdc25B block: human M-phase inducer phosphatase 2 inhibition. P30305. recombinant Cdc25B, OMFP fluorescence Ex485/Em525. inhibition, %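 (compounds tested at 10 µM final in the well)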. hit rate 0.1% among 65,000; in the data active means inhibition above about 50%
Her2 expr inh: Her2 kinase expression inhibition; hit rate 0.69% among 65,000; HER2 level % of control, % at 10 µM; P04626; SKBR-3 HER2 protein level, AlphaScreen, 18-24 h; hits give low values; AID 645;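 active means HER2 level under 5% of the carrier-only control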;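 further: lower value means stronger loss of Her2 protein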
M1 antagonist: blocks the rat M1 muscarinic receptor response to acetylcholine | CHO-M1 cells, Fluo-4 calcium, ACh EC80 antagonist mode; hits give low values | hit rate 3.4% among 64,000 | AID 628 | B-score at 10 µM | P08482;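 active means calcium fluorescence response, raw or row-and-column corrected B-score, differing from the plate sample mean either way at a set confidence level, mostly lower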
DUSP1 inh: human dual specificity phosphatase 1 inhibition. inhibition, %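 (compounds tested at a single concentration somewhere between 10 and 100 µM)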. hit rate 0.15% among 65,000. AID 374. recombinant MKP-1, OMFP hydrolysis fluorescence;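 active means inhibition above about 50%, limit read from the data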
Target sequence (P28562 whole entry, looked up): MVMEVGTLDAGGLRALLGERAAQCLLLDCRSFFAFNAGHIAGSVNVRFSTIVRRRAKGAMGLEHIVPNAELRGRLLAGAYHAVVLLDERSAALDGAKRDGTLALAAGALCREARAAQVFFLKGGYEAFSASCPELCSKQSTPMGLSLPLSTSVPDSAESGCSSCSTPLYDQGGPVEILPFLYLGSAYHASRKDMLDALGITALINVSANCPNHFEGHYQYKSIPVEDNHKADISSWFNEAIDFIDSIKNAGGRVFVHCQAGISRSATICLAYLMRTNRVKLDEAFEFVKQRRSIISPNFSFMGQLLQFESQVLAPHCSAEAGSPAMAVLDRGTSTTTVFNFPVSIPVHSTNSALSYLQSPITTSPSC
M1 agonist: M1 muscarinic receptor agonism; CHO-M1 cells, Fluo-4 calcium fluorescence, agonist mode; hits give high values; B-score at 10 µM; hit rate 3% among 64,000; AID 626;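 active means fluorescence rise, raw or as B-score row- and column-corrected plate score, outside the 99.7% band of its plate's samples, either direction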
HEK293 NFkB inh: inhibitors of the PMA/ionomycin-induced NF-kB reporter in HEK293 cells. HEK-293 NF-kB luciferase reporter, luminescence. inhibition, % at 3 µM. hit rate 0.21% among 62,000;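 active means inhibition above the mean of all tested compounds plus 3 SD, cut at about 40% in these data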
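System – HEK-293 cells with stable firefly luciferase reporter driven by four HIV NF-kB elements · Doses – one dose, 3 µM · Schedule – 1 h compound pre-incubation, 16 h PMA/ionomycin at 37 °C · Technique – luminescence from luciferase substrate reagent · Measure – percent inhibition normalized per plate to DMSO and reference-inhibitor controls · Replicates – tested once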
Of the large screens only hits and unclear results are named; the others gave an inactive call. Sampled rows, rich in hits. Any-hit rate of the full collection: about 6.8%.

CN(C)C=Nc1nonc1-c1ncn[nH]1	none
O=C(CN1C(=O)NC2(CCc3ccccc32)C1=O)Nc1cc(C(F)(F)F)ccc1N1CCOCC1 (configuration not stated)	none
O=C(c1ccc(F)cc1)C(CN1CCOCC1)c1ccccc1 (configuration not stated)	Her2 expr inh -19
CN(CC(=O)NCCC1=CCCCC1)S(=O)(=O)c1ccc2c(c1)CCC(=O)N2	none
CCOC(=O)C1CCCN(S(=O)(=O)c2cccc3cccnc23)C1 (configuration not stated)	none
Cc1ccc(=O)n(C(C(=O)NCc2ccco2)C(=O)c2ccc(F)cc2)c1 (configuration not stated)	none
Cc1cc(C)n2nc(SCC(=O)NCc3ccco3)nc2n1	none
COc1cccc2c(=O)n(CC(=O)N3CCCc4ccccc43)ccc12	none
CCCOc1ccc(C2C(=O)N(C3CCCCC3)CC(=O)N2C2CC2)cc1OC (configuration not stated)	none
CCOCCCn1c(C)nc2c(c1=O)c1nc3ccccc3nc1n2CCC1=CCCCC1	Her2 expr inh -22.4
CCN1CSC(=S)N(Cc2ccc(OC)cc2)C1	Her2 expr inh -12 (no result: M1 antagonist, M1 agonist)
Cn1c(NCC(O)c2ccccc2)nc2c1c(=O)n(Cc1ccc(Cl)cc1)c(=O)n2C (configuration not stated)	Her2 expr inh -28 (no result: HEK293 NFkB inh)
CCN(c1ccccc1)S(=O)(=O)c1cnc[nH]1	none
O=C(NC1c2ccccc2-c2ccccc21)N1CCCCC1	HEK293 NFkB inh 43
Cc1sc2ncnc(OCC(=O)N3CCN(S(=O)(=O)c4ccc(Cl)cc4)CC3)c2c1C	none
O=C(O)c1c(-c2ccccc2)c2oc3ccccc3c2[nH]c1=O	none
COC(=O)COc1ccc(S(=O)(=O)Nc2ccc3c(c2)OCO3)cc1	Her2 expr inh -11.0
CCN(CCNC(=O)C1CCN(Cc2nc(-c3ccc(Cl)cc3)oc2C)CC1)c1ccccc1	Her2 expr inh -17
CNCc1cc2ccc(C)cc2[nH]c1=O	none
O=C(c1ccc(Cl)cc1)N1CCCCC(Sc2nnc(-c3ccc4c(c3)OCO4)o2)C1=O (configuration not stated)	HEK293 NFkB inh 76
Clc1ccc(-c2nnc(-c3ccccc3)o2)c(Cl)c1	Her2 expr inh -25.8
CC1CC=C2C(C#N)=C(N)C(C#N)(C#N)C(c3cccs3)C2C1 (configuration not stated)	M1 agonist 11.6 (no result: Her2 expr inh)
Cc1nc(NC2=NCN(CCc3ccccc3)CN2)nc2ccccc12	M1 antagonist -8.96
COc1ccc(N2CCN(C(=O)Cn3nnc(-c4ccc(OC)c(OC)c4)n3)CC2)cc1	none
CCCc1cc(C(=O)Cc2ccc(F)cc2)c(O)cc1O	Her2 expr inh -11.6 (no result: HEK293 NFkB inh)
CCOc1cc(S(=O)(=O)N2CCOCC2)ccc1F	none
O=C(O)CCCCCNC(=O)CCn1nnc2ccccc2c1=O	M1 antagonist 1.58
CCOC(=O)c1oc2c(CN3CCN(C)CC3)c(O)ccc2c(=O)c1-c1ccccc1OC	M1 antagonist 0.805
COc1ccccc1-c1c(C)oc2c(CN3CCN(C)CC3)c(O)ccc2c1=O	none (no result: HEK293 NFkB inh)
CCOC(=O)C1CCN(Cc2ccc(C(=O)OC)cc2)CC1	M1 antagonist -5.6, M1 agonist 41
Cc1ccc2c(C)nc(NC3=NCN(CCc4ccccc4)CN3)nc2c1	M1 antagonist -12.6
CN1C(=O)c2cccc(NC(=O)CCc3ccccc3)c2C1=O	none
O=C(c1ccccc1/S(=N/S(=O)(=O)c1ccccc1)N1CCOCC1)N1CCOCC1 (configuration not stated)	none
C=CCn1c(C)cc(C(=O)CSc2nnc(NCc3ccccc3)s2)c1C	M1 antagonist 1.88
O=C(CSCc1cccc(Br)c1)N1CCOCC1	none
CCOC(=O)CSc1nnc(CNC(=O)c2ccco2)n1C	none
Cc1ccccc1-c1nc(CN2CCC(C(=O)NCCC3=CCCCC3)CC2)c(C)o1	Her2 expr inh -16
O=C(Nc1ccc(Cl)cc1)NC1(C(=O)NCCCN2CCOCC2)CCCCC1	none
O=C(Nc1ccc(F)c(F)c1)c1ccc(F)c(S(=O)(=O)N2CCOCC2)c1	none
CCCS(=O)(=O)N1CCC(C(=O)N2CCC(Cc3ccccc3)CC2)CC1	Her2 expr inh -27
CNC(=O)c1cc2c(=O)n3cc(C)ccc3nc2n(Cc2ccco2)c1=N	none
CCN(CCNC(=O)C1CCN(Cc2nc(-c3cccc(Cl)c3)oc2C)CC1)c1ccccc1	Her2 expr inh -13
COc1ccc(CCn2c(=S)[nH]c3cc(C(=O)NCc4ccco4)ccc3c2=O)cc1OC	M1 agonist 3
CC(C)n1c(SCc2ccc(Cl)cc2)nc2c1c(=O)[nH]c(=O)n2C	Her2 expr inh -55
O=C(Nc1ccc2c(c1)OCO2)c1ccc(Br)c(S(=O)(=O)N2CCCC2)c1	none
COc1cc(OC)cc(C(=O)NCCN2CCOCC2)c1	none
Cc1cccc(N2CCN(c3nc4ccccc4n4cnnc34)CC2)c1C	M1 antagonist 0.357
CC(C)Cn1c(=O)c(C2=NS(=O)(=O)c3ccccc3N2)c(O)c2ccccc21	none
CCn1cc(C(=O)N2CCCc3ccccc32)c2cc(OC)c(OC)cc2c1=O	M1 antagonist 0.88
COc1ccc(C(=O)/C=C\N2CCOCC2)cc1	none
O=C(CC1Oc2ccc(Cl)cc2NC1=O)NC1CCCCCC1 (configuration not stated)	none
COc1ccccc1Cn1c(-c2ccco2)nc2nc3ccccc3nc21	none
Cc1ccc(S(=O)(=O)N2CCC(C(=O)N3CCN(Cc4ccccc4)CC3)CC2)cc1	none
C#CCNc1cc(C)nc2ncnn12	none
CC1CCCCC1NC(=O)CCn1c(=O)oc2ccccc21 (configuration not stated)	DUSP1 inh 77.1
COc1cc(OC)cc(C(=O)Nc2ccccc2N2CCOCC2)c1	M1 agonist 6.5
CCN(CC)c1ccc2cc(C(=O)Nc3ccc(-n4cnnn4)c(OC)c3)c(=O)oc2c1	M1 agonist 20
CCN(CC)CCCNC(=O)N[C@@H](Cc1ccccc1)C(=O)O	none
COc1cc(OC)cc(-c2cc3nc(C)c(CCC(=O)O)c(C)n3n2)c1	HEK293 NFkB inh 63
CC(=O)Nc1ccccc1NC(=O)C(F)(F)F	M1 antagonist 1.8
CC1CN(c2nc3c(c(=O)n(C)c(=O)n3C)n2Cc2c(Cl)cccc2Cl)CC(C)O1 (configuration not stated)	M1 antagonist 3.16
Cc1cccc(N(C)S(=O)(=O)c2ccc3[nH]c(=O)c(=O)[nH]c3c2)c1	none
CCn1ncc(C2=NOC(C(=O)Nc3c(C)nn(Cc4ccc(F)cc4)c3C)C2)c1C (configuration not stated)	M1 agonist -2.47
COc1ccccc1S(=O)(=O)Cc1ccc(C(=O)NCCN2CCCCCC2)o1	none
O=C(CCn1cccc1)NCc1ccc(Cl)cc1	none
NS(=O)(=O)c1ccc(CCNC2CC(=O)N(CCc3ccccc3)C2=O)cc1 (configuration not stated)	none
